Experimental data: the EternaBench riboswitch data

System: MS2 coat protein
Assay: apparent Kd, MS2 coat protein; higher = weaker binding; RNA-MaP array; tryptophan 2.4 mM where present
Method in brief: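 The apparent Kd comes from binding curves fitted cluster by cluster, filtered, and summarised as a median. Those curves followed SNAP-549-labelled MS2 coat protein from 0.7 or 1.5 nM, doubling to 3 µM, on Illumina sequencing-chip clusters where stalled E. coli RNA polymerase had transcribed the designs, without and then with constant ligand. The buffer was 100 mM Tris-HCl pH 7.5, 80 mM KCl, 4 mM MgCl2, BSA, DTT, yeast tRNA and Tween-20, and green signal was normalised to red-channel RNA signal and control-cluster median Fmax.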

[1] = designed as: ON switch for tryptophan, no ligand
[2] = ligand present: tryptophan, designed as: ON switch for tryptophan
[3] = designed as: OFF switch for tryptophan, no ligand
[4] = ligand present: tryptophan, designed as: OFF switch for tryptophan

| Sequence | apparent Kd [1] [nM] | apparent Kd [2] [nM] | apparent Kd [3] [nM] | apparent Kd [4] [nM] |
| --- | --- | --- | --- | --- |
| GGAAACCCGACGGCCGCCACUAACGGUCUCAAAAGAGGUUGAACACAUGAGGAUCACCCAUGUAAUAGGACCGGGUCGUGUGAAA | 20.3 | 18.5 | – | – |
| CGCCACUCGAGUGAUCCUCACGAGUGGCUACGAGGACCGGUACGGCCGCCACUCGAAUUAACAUGAGGAUCACCCAUGUAAUCUA | 56.7 | 27.7 | – | – |
| ACCUGCGUUUGAUUCUAUCAGACGCAGGUUCGAGGACCGGUACGGCCGCCACUCGGACAUGAGGAUCACCCAUGUUUGACAUGGG | – | – | 64.5 | 211 |
| GCAUCCUAGUCGGCCGCCACUGCAUCACCAGUGGCAGGUGAUCAACAUGAGGAUCACCCAUGUAGCAGGACCGGGACUAGGAUGC | 135 | 43.7 | – | – |
| AAUAUAAUAGACUCGUUUUAGUAUUUGGAACGAGGACCGGUACGGCCGCCACUCGUGAUUUACAUGAGGAUCACCCAUGUUAGCA | 14.7 | 13.1 | – | – |
| AGACUUCGCAUAGGAAAACUAUGUGAAGUCCGAGGACCGGUACGGCCGCCACUCGUCCUCACAUGAGGAUCACCCAUGUAAAUAA | – | – | 22.2 | 29.1 |
| UGUCAGCGAAAGUUGACAUGUCUUACCGGUCGAGGACCGGUACGGCCGCCACUCGAUCACUCGCACAUGAGGAUCACCCAUGUUG | 18.9 | 14.3 | – | – |
| AACAUGAGGAUCACCCAUGUGUCCUCGAAACGAGGACCGGUACGGCCGCCACUCGAAUAAGGUGUUGACGAAAAGUCAGCACCAA | – | – | 274 | 501 |
| UGUCAUGGAAACAUGACAGGUCUUACCGGUCGAGGACCGGUACGGCCGCCACUCGAUUGGUGGCACAUGAGGAUCACCCAUGUUA | 29 | 26.7 | – | – |
| AACAUACAAUAUUAGGUGGAUAUAAGGCGGCGAGGACCGGUACGGCCGCCACUCGCGUACAUGAGGAUCACCCAUGUCUGAAACU | 20.4 | 23.5 | – | – |
| ACAUGAGGAUCACCCAUGUGAAGCAGGGUACGAGGACCGGUACGGCCGCCACUCGAACAUUAUAACGAGUGAAUGGCAACGAUGU | – | – | 11.9 | 14.2 |
| UUCAGCUAGUCGGCCGCCACUACAUGAGGAUCACCCAUGUCGGUCCUCACUGCUUCGGCAGUGUGUAGGACCGGGACUAGCUGAG | – | – | 72.3 | 720 |
| CCUAUGCAGUCGGCCGCCACUGAUAACGUUAUCGUUACCUCAGAAACAUGAGGAUCACCCAUGUACAGGACCGGGACUGUAUAGG | – | – | 12.8 | 15.3 |
| AGAUUCGACACGGCCGCCACUCGUGACGGAUUUCCGAGUGUCGAACAUGAGGAUCACCCAUGUACGAGGACCGGGUGUUGAGUCU | – | – | 74.7 | 499 |
| GAGUCCGCGGCGGCCGCCACUCGCGAUAUAACAUGAUAUCAGGACAUGAGGAUCACCCAUGUCACGAGGACCGGGCCGAUCCUCA | 28 | 17.6 | – | – |
| GCUACAUGAGGAUCACCCAUGUAUGCGAGCCGAGGACCGGUACGGCCGCCACUCGCUUAACAUGAGGAUCACCCAUGUUUCUCGG | 169 | 125 | – | – |
| GGAGUAGGAAACUAUUCCAAUCCUCGUGAACGAGGACCGGUACGGCCGCCACUCGAUAAUUAAUAACAUGAGGAUCACCCAUGUA | – | – | 83.7 | 121 |
| UGUCAGCGAAAGUUGACAUGUCUUACCGGUCGAGGACCGGUACGGCCGCCACUCGAUCACUCGCACAUGAGGAUCACCCAUGUCG | 12.4 | 11.7 | – | – |
| UUCGUAUUGUCGGCCGCCACUGCAACAUGAGGAUCACCCAUGUAAAUUUGGGAGUAGUUAUAUUACAGGACCGGGACAAUAGUAA | – | – | 102 | 139 |
| GGUUACUCUACGGCCGCCACUGUCAUGUAAAGAUACCUGUACAUGACAUGAGGAUCACCCAUGUGCAGGACCGGGUAGUGUAACC | 152 | 130 | – | – |
| AUUAAUAAUAUGUAGACGGCGGAGACGAGACGAGGACCGGUACGGCCGCCACUCGUGUUAGUUAACAUGAGGAUCACCCAUGUUA | 12.5 | 12.8 | – | – |
| UGUAUUACGAAAGUAGUACAUCGUGUUCGACGAGGACCGGUACGGCCGCCACUCGGACAUGAGGAUCACCCAUGUAGCGAAAGCU | 158 | 256 | – | – |
| GAGGAAACUCACAUGAGGAUCACCCAUGUACGAGGACCGGUACGGCCGCCACUCGAAACCAUGGGCGGUAGUACAUGGAAACAUG | – | – | 72.3 | 263 |
| UCGGAUGCGGCGGCCGCCACUCGCGGAUAACGAUAGCUUAACAUGAGGAUCACCCAUGUGUCAUGGAGGACCGGGCCCAUACCGU | 23.4 | 20.7 | – | – |
